How the values were obtained:
Poliovirus 1 = test: Antiviral activity against Poliovirus type 1 Sabin strain infected in african green monkey Vero 76 cells assessed as reduction in plaque number after 2 days by plaque reduction assay; format: functional, organism-based; conditions: Enterovirus C, 48 h
[1] = tested on: Human immunodeficiency virus 1; test: Antiviral activity against HIV1 infected in human MT4 cells assessed as inhibition of virus-induced cytopathogenicity after 4 days by MTT assay; format: functional, organism-based; conditions: Human immunodeficiency virus 1, MT4, 96 h
How it was run: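 MT-4 cells (1 × 10^4/well in RPMI) were infected acutely with HIV-1 IIIB, 100 CCID50 (m.o.i. 0.01), with serial dilutions from 100 µM, 1:5. After 4 days at 37 °C, protection from virus-induced cytopathogenicity was read by MTT. EC50 came from linear regression against untreated controls.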

[2] = tested on: Bovine viral diarrhea virus 1; test: Antiviral activity against Bovine viral diarrhea virus infected in MDBK cells assessed as inhibition of virus-induced cytopathogenicity after 3 to 4 days by MTT assay; format: functional, organism-based; conditions: Bovine viral diarrhea virus isolates and strains
[3] = tested on: Respiratory syncytial virus; test: Antiviral activity against Respiratory syncytial virus infected in african green monkey Vero 76 cells assessed as reduction in plaque number after 5 days by plaque reduction assay; format: functional, organism-based; conditions: human respiratory syncytial virus, 120 h
Coxsackievirus B5 = test: Antiviral activity against Coxsackievirus B5 infected in african green monkey Vero 76 cells assessed as reduction in plaque number after 3 days by plaque reduction assay; format: functional, organism-based; conditions: Enterovirus B, 72 h
[4] = Cytotoxicity against mock-infected human MT4 cells after 96 hrs by MTT assay; format: cell-based
How it was run: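 Exponentially growing MT-4 cells were seeded at 1 × 10^5 cells/mL in RPMI-1640 with 10% FBS and held at 37 °C, 5% CO2 with serial compound dilutions. Viability was read by MTT after 96 h. CC50 from linear regression against untreated controls.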

[5] = Cytotoxicity against mock-infected MDBK cells after 48 to 96 hrs by MTT assay; format: cell-based, Bos taurus; conditions: cattle
How it was run: (§1)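 Mock-infected MDBK (6 × 10^5 cells/mL; MEM-E, 10% horse serum, 1 mM pyruvate) or BHK (1 × 10^6 cells/mL; MEM-E, 10% FBS) cells were incubated at 37 °C, 5% CO2 with serial dilutions from 100 µM, 1:5. Viability by MTT after 48–96 h. CC50 from linear regression against untreated controls.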

Vaccinia virus = test: Antiviral activity against Vaccinia Virus infected in african green monkey Vero 76 cells assessed as reduction in plaque number after 3 days by plaque reduction assay; format: functional, organism-based; conditions: Orthopoxvirus vaccinia, 72 h
Reovirus sp. = test: Antiviral activity against Reovirus type-1 infected in BHK21 cells assessed as inhibition of virus-induced cytopathogenicity after 3 to 4 days by MTT assay; format: functional, organism-based; conditions: BHK-21
[6] = Selectivity index, ratio of CC50 for african green monkey Vero 76 cells to EC50 for Respiratory syncytial virus; format: toxicity, cell-based; conditions: read-out: Ratio CC50/EC50
How it was run: (§2)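 Mock-infected Vero-76 cells were tested in parallel on the same 24-well plates as the plaque assays (seeding 4 × 10^5 cells/mL, D-MEM with FBS), with serial compound dilutions at 37 °C, 5% CO2. Viability was read after 48–96 h by crystal violet staining. CC50 by linear regression; selectivity index = Vero-76 CC50/EC50 for CVB-5 or RSV.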

Yellow fever virus = test: Antiviral activity against Yellow fever virus infected in BHK21 cells assessed as inhibition of virus-induced cytopathogenicity after 3 to 4 days by MTT assay; format: functional, organism-based; conditions: BHK-21
[7] = Cytotoxicity against mock-infected african green monkey Vero 76 cells after 48 to 96 hrs by MTT assay; format: cell-based; conditions: chlorocebus sabaeus, mock-infected Vero 76 cells
[8] = Selectivity index, ratio of CC50 for african green monkey Vero 76 cells to EC50 for Coxsackievirus B5; format: toxicity, cell-based; conditions: read-out: Ratio CC50/EC50; how it was run: as §2
Human alphaherpesvirus 1 = test: Antiviral activity against HSV1 infected in african green monkey Vero 76 cells assessed as reduction in plaque number after 3 days by plaque reduction assay; format: functional, organism-based; conditions: Human alphaherpesvirus 1, Vero, 72 h
[9] = Cytotoxicity against mock-infected BHK21 cells after 48 to 96 hrs by MTT assay; format: functional; conditions: Mesocricetus auratus, BHK-21; how it was run: as §1
[10] = tested on: Vesicular stomatitis virus; test: Antiviral activity against Vesicular stomatitis virus infected in african green monkey Vero 76 cells assessed as reduction in plaque number after 2 days by plaque reduction assay; format: functional, organism-based; conditions: 48 h

SMILES	EC50 (Poliovirus 1) [µM]	EC50 [1] [µM]	EC50 [2] [µM]	EC50 [3] [µM]	EC50 (Coxsackievirus B5) [µM]	CC50 at 96 h [4] [µM]	CC50 [5] [µM]	EC50 (Vaccinia virus) [µM]	EC50 (Reovirus sp.) [µM]	selectivity ratio [6]	EC50 (Yellow fever virus) [µM]	CC50 [7] [µM]	selectivity ratio [8]	EC50 (Human alphaherpesvirus 1) [µM]	CC50 [9] [µM]	EC50 [10] [µM]
c1ccc(-n2c(C[C@H]3CCCN4CCCC[C@H]34)nc3ccccc32)cc1	73	> 100	44	7	17	42	90	> 100	> 100	> 14.3	> 100	> 100	> 5.88	> 100	29	> 100
FC(F)(F)c1ccc2c(c1)nc(Cc1ccc(Cl)cc1)n2C[C@@H]1CCCN2CCCC[C@H]12	> 100	> 100	> 100	15	13	6	54	> 100	> 100	> 6.67	> 100	> 100	> 7.69	> 100	20	> 100
O=c1cnn([C@@H]2O[C@H](CO)[C@@H](O)[C@H]2O)c(=O)[nH]1 [6-AZAURIDINE]	> 100	–	> 100	–	> 100	–	> 100	–	> 100	16.7	> 100	20	–	> 100	> 100	> 100
FC(F)(F)c1ccc2c(c1)nc(C(F)(F)F)n2C[C@@H]1CCCN2CCCC[C@H]12	> 100	> 100	> 100	22	11	54	≥ 100	> 100	> 100	4.09	33	90	8.18	> 100	80	> 100
COc1c(C)c2c(c(O)c1C/C=C(\C)CCC(=O)O)C(=O)OC2 [MYCOPHENOLIC ACID]	> 100	–	> 100	–	> 100	–	–	2	> 100	33.3	> 100	20	–	> 100	> 100	–
Cc1ccc2nc(-c3ccc(F)cc3)n([C@H]3CCCN4CCCC[C@H]34)c2c1	> 100	> 100	> 100	63	80	> 100	> 100	> 100	> 100	> 1.59	> 100	> 100	> 1.25	> 100	> 100	> 100
NC(=O)c1ncn([C@@H]2O[C@H](CO)[C@@H](O)[C@H]2O)n1 [RIBAVIRIN]	> 100	–	8	–	> 100	–	> 100	> 100	> 100	> 14.3	> 100	> 100	–	> 100	> 100	> 100
Nc1ccc(Cc2nc3cc(Cl)c(Cl)cc3[nH]2)cc1	80	> 100	22	20	12	71	62	> 100	> 100	4	> 100	80	6.67	> 100	43	> 100
COc1ccc(Cc2nc3cc(C(F)(F)F)ccc3[nH]2)cc1	> 100	> 100	> 100	> 100	20	69	56	> 100	> 100	–	> 100	92	4.6	> 100	60	> 100
FC(F)(F)c1ccc2c(c1)nc(Cc1ccccc1)n2C[C@@H]1CCCN2CCCC[C@H]12	60	> 100	> 100	> 100	10	> 100	> 100	> 100	> 100	–	> 100	> 100	> 10	> 100	15	> 100
c1ccc2c(c1)Cn1c(nc3ccccc31)-c1ccccc1-2	> 100	> 100	> 100	9	> 100	44	23	> 100	> 100	8.89	> 100	80	–	> 100	20	> 100
COc1ccc(-c2nc3cc(C(F)(F)F)ccc3n2C[C@H]2CCCN3CCCC[C@H]23)cc1	> 100	> 100	> 100	> 100	54	42	57	> 100	> 100	–	> 100	> 100	> 1.85	> 100	30	> 100
FC(F)(F)c1ccc2[nH]c(Cc3ccc(Cl)cc3)nc2c1	> 100	> 100	> 100	> 100	26	> 100	16	> 100	> 100	–	> 100	70	2.69	> 100	20	> 100
COc1ccc(Cc2nc3cc(Cl)c(Cl)cc3[nH]2)cc1	> 100	> 100	> 100	5	> 100	29	17	> 100	> 100	≥ 20	> 100	> 100	–	> 100	19	> 100
Oc1ccc(-c2nc3cc(C(F)(F)F)ccc3n2C[C@@H]2CCCN3CCCC[C@H]23)cc1	> 100	> 100	> 100	> 100	26	21	48	> 100	32	–	> 100	78	3	> 100	60	> 100
Nc1ccc(Cc2nc3cc(C(F)(F)F)ccc3[nH]2)cc1	> 100	> 100	> 100	> 100	11	> 100	> 100	> 100	> 100	–	> 100	> 100	> 9.09	> 100	> 100	> 100
c1ccc(Cn2c(-c3ccccc3)nc3ccccc32)cc1	> 100	> 100	> 100	25	> 100	47	54	> 100	> 100	3.48	> 100	87	–	> 100	36	> 100
